tested on: not listed separately; test: Anticancer activity against Syrian golden hamster BHK21 cells at 10 uM after 48 hrs by SRB assay; format: functional; conditions: Mesocricetus auratus, BHK-21, 48 h; read-out: GI
Method in brief: (§1)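 RPMI-1640 culture with 10% heat-inactivated FBS, 2 mM glutamine, 1 mM pyruvate and penicillin/streptomycin at 37 °C, 5% CO2. Cells per 96-well well: H157 10⁴, BHK-21 5×10⁴. After 24 h, monolayers were exposed to 100, 10, 1 or 0.1 µM compound for 48 h, with vincristine as standard. Cells were fixed in cold 50% TCA (4 °C, 1 h) and stained with 0.4% SRB in 1% acetic acid (30 min). Dye was dissolved in 10 mM Tris and read at A490 minus A630. Read-out was percent inhibition.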

| Structure (SMILES) | inhibition of growth at 10 µM [%] |
| --- | --- |
| Cc1occc1-c1nn2c(-c3ccncc3)nnc2s1 | 61.6 |
| Oc1ccccc1OCc1nn2c(-c3ccncc3)nnc2s1 | 49.9 |
| Fc1cc(Cl)c(-c2nn3c(-c4ccncc4)nnc3s2)cc1F | 53.9 |
| c1cc(-c2nnc3sc(-c4ccoc4)nn23)ccn1 | 28.7 |

tested on: not listed separately; test: Anticancer activity against Syrian golden hamster BHK21 cells at 100 uM after 48 hrs by SRB assay; format: functional; conditions: Mesocricetus auratus, BHK-21, 48 h; read-out: GI; method in brief: as §1

| Structure (SMILES) | inhibition of growth at 100 µM [%] |
| --- | --- |
| Cc1occc1-c1nn2c(-c3ccncc3)nnc2s1 | 64.7 |
| Oc1ccccc1OCc1nn2c(-c3ccncc3)nnc2s1 | 53.8 |
| Fc1cc(Cl)c(-c2nn3c(-c4ccncc4)nnc3s2)cc1F | 58.9 |
| c1cc(-c2nnc3sc(-c4ccoc4)nn23)ccn1 | 31.2 |

biological target: Intestinal-type alkaline phosphatase (Bos taurus, UniProt P19111); test: (§2) Inhibition of calf intestinal alkaline phosphatase using p-nitrophenyl phosphate as substrate preincubated for 10 mins before substrate addition after 30 mins; conditions: not given
Sequence (P19111 whole entry): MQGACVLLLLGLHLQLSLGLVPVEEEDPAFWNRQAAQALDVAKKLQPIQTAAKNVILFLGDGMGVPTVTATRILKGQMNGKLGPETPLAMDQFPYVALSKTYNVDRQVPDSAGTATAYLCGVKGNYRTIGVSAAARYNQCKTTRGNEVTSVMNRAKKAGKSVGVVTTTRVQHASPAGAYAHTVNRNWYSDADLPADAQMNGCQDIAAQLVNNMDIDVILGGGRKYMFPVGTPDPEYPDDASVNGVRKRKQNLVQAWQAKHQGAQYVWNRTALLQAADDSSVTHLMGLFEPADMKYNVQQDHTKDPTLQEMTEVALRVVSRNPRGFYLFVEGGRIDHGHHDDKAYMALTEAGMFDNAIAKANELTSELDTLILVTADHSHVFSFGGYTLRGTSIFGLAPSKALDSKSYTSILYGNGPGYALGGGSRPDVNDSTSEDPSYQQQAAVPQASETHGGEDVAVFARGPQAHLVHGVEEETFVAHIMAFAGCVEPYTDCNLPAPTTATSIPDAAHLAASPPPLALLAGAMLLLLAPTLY

| Structure (SMILES) | IC50 [µM] |
| --- | --- |
| c1cc(-c2nnc3sc(-c4ccoc4)nn23)ccn1 | 7.71 |

biological target: Intestinal-type alkaline phosphatase (Bos taurus) (UniProt P19111); test: as §2; set-up: concentration or dose not given beside the values; conditions: not given
Sequence (P19111 20-506 limits assumed): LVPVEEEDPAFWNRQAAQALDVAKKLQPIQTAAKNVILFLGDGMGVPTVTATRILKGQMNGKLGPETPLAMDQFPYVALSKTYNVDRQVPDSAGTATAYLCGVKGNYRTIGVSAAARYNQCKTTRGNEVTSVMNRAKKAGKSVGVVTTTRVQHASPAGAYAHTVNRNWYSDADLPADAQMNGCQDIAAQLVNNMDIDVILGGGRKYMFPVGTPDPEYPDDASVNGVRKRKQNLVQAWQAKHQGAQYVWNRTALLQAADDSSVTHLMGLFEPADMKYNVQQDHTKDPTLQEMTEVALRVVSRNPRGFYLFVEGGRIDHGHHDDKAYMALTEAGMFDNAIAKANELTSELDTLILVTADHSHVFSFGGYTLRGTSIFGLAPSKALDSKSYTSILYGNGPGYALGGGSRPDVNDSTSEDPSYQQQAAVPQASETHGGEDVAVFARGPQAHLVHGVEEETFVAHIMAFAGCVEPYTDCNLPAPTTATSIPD

| Structure (SMILES) | inhibition [%] |
| --- | --- |
| Cc1occc1-c1nn2c(-c3ccncc3)nnc2s1 | 29.9 |
| Oc1ccccc1OCc1nn2c(-c3ccncc3)nnc2s1 | 46 |
| Fc1cc(Cl)c(-c2nn3c(-c4ccncc4)nnc3s2)cc1F | 31.6 |

biological target: Acetylcholinesterase (Electrophorus electricus, UniProt O42275); test: (§3) Inhibition of electric eel acetylcholinesterase using acetylthiocholine iodide as substrate preincubated for 10 mins before substrate addition after 15 mins by Ellman's method; conditions: not given
Sequence (O42275 whole entry): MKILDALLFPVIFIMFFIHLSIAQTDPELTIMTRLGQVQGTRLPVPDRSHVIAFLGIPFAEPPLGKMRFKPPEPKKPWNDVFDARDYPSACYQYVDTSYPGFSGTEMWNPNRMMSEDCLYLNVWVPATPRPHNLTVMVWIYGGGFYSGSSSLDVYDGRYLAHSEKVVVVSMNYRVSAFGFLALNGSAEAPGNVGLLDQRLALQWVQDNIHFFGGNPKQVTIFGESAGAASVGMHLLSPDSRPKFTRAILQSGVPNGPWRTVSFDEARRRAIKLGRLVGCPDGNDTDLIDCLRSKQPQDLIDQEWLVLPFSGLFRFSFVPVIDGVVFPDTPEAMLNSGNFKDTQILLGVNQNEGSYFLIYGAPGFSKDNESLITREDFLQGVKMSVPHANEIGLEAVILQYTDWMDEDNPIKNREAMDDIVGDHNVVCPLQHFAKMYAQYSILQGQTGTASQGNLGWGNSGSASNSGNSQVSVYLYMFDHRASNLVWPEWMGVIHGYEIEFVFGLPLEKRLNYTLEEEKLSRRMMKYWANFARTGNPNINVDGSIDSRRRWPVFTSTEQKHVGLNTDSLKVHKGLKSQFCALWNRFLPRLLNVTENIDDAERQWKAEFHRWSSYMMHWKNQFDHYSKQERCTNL

| Structure (SMILES) | IC50 [µM] |
| --- | --- |
| Cc1occc1-c1nn2c(-c3ccncc3)nnc2s1 | 51.2 |
| Oc1ccccc1OCc1nn2c(-c3ccncc3)nnc2s1 | 54 |

biological target: Acetylcholinesterase (Electrophorus electricus) (UniProt O42275); test: as §3; conditions: not given
Sequence (O42275 24-633 limits assumed): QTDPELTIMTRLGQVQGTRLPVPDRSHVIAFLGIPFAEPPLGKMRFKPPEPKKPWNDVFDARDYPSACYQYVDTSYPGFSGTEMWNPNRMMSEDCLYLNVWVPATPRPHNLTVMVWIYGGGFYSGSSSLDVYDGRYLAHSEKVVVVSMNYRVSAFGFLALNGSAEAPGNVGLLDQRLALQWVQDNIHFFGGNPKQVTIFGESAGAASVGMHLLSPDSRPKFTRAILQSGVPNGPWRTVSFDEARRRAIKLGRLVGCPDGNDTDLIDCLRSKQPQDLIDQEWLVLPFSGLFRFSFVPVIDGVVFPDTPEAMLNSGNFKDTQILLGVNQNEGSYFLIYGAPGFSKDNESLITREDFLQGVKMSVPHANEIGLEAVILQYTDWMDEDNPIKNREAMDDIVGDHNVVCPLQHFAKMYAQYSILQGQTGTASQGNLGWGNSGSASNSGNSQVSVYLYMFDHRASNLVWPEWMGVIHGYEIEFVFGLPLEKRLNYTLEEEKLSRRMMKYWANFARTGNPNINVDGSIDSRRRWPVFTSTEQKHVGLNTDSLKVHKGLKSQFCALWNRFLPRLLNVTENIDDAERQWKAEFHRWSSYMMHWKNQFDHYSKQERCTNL

| Structure (SMILES) | inhibition [%] |
| --- | --- |
| Fc1cc(Cl)c(-c2nn3c(-c4ccncc4)nnc3s2)cc1F | 47.2 |
| c1cc(-c2nnc3sc(-c4ccoc4)nn23)ccn1 | 34.6 |

tested on: Leishmania major; test: Antileishmanial activity against promastigote form of Leishmania major at 0.1 uM after 72 hrs by MTT assay; format: functional; conditions: not given
Method in brief: (§4)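 Log-phase promastigotes grown at 25 °C in phenol-red-free D-MEM/F-12 with 10% heat-inactivated FBS, washed in PBS, seeded at 2.5×10⁶/mL (100 µL/well). Compounds in triplicate wells, 72 h at 25 °C; amphotericin B standard. MTT (5 mg/mL stock) 3 h, stopped with 50% isopropanol/10% SDS, OD570 minus 690. Percent inhibition vs control; mean ± SEM of three independent experiments.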

| Structure (SMILES) | inhibition at 0.1 µM [%] |
| --- | --- |
| Cc1occc1-c1nn2c(-c3ccncc3)nnc2s1 | 25.1 |
| Oc1ccccc1OCc1nn2c(-c3ccncc3)nnc2s1 | 27.8 |
| Fc1cc(Cl)c(-c2nn3c(-c4ccncc4)nnc3s2)cc1F | 31.3 |
| c1cc(-c2nnc3sc(-c4ccoc4)nn23)ccn1 | 45.2 |

tested on: NCI-H157; test: Anticancer activity against human NCI-H157 cells at 100 uM after 48 hrs by SRB assay; format: functional; conditions: NCI-H157, 48 h, read-out: GI; method in brief: as §1

| Structure (SMILES) | inhibition of growth at 100 µM [%] |
| --- | --- |
| Cc1occc1-c1nn2c(-c3ccncc3)nnc2s1 | 58.4 |
| Oc1ccccc1OCc1nn2c(-c3ccncc3)nnc2s1 | 41.8 |
| Fc1cc(Cl)c(-c2nn3c(-c4ccncc4)nnc3s2)cc1F | 49.2 |
| c1cc(-c2nnc3sc(-c4ccoc4)nn23)ccn1 | 64.3 |

tested on: NCI-H157; test: Anticancer activity against human NCI-H157 cells at 10 uM after 48 hrs by SRB assay; format: functional; conditions: NCI-H157, 48 h, read-out: GI; method in brief: as §1

| Structure (SMILES) | inhibition of growth at 10 µM [%] |
| --- | --- |
| Cc1occc1-c1nn2c(-c3ccncc3)nnc2s1 | 55.1 |
| Oc1ccccc1OCc1nn2c(-c3ccncc3)nnc2s1 | 37.3 |
| Fc1cc(Cl)c(-c2nn3c(-c4ccncc4)nnc3s2)cc1F | 45.2 |
| c1cc(-c2nnc3sc(-c4ccoc4)nn23)ccn1 | 61.6 |

tested on: Leishmania major; test: Antileishmanial activity against promastigote form of Leishmania major at 1 uM after 72 hrs by MTT assay; format: functional; conditions: not given; method in brief: as §4

| Structure (SMILES) | inhibition at 1 µM [%] |
| --- | --- |
| Cc1occc1-c1nn2c(-c3ccncc3)nnc2s1 | 27.3 |
| Oc1ccccc1OCc1nn2c(-c3ccncc3)nnc2s1 | 31.2 |
| Fc1cc(Cl)c(-c2nn3c(-c4ccncc4)nnc3s2)cc1F | 35.4 |
| c1cc(-c2nnc3sc(-c4ccoc4)nn23)ccn1 | 48.5 |

tested on: Leishmania major; test: Antileishmanial activity against promastigote form of Leishmania major at 100 uM after 72 hrs by MTT assay; format: functional; conditions: not given; method in brief: as §4

| Structure (SMILES) | inhibition at 100 µM [%] |
| --- | --- |
| Cc1occc1-c1nn2c(-c3ccncc3)nnc2s1 | 34.9 |
| Oc1ccccc1OCc1nn2c(-c3ccncc3)nnc2s1 | 37.2 |
| Fc1cc(Cl)c(-c2nn3c(-c4ccncc4)nnc3s2)cc1F | 40.3 |
| c1cc(-c2nnc3sc(-c4ccoc4)nn23)ccn1 | 54.6 |

biological target: Cholinesterase (Homo sapiens, UniProt P06276); test: Inhibition of human BChE using butyrylthiocholine iodide as substrate preincubated for 10 mins before substrate addition after 15 mins by Ellman's method; set-up: concentration or dose not given beside the values; conditions: not given
Method in brief: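 Ellman assay in 50 mM Tris-HCl, 0.1 M NaCl, 0.02 M MgCl2, pH 8.0, with DMSO at 1% final. hBChE (3.4 U/mg) is preincubated with compound for 10 min at 25 °C. Blanks lack enzyme or substrate. IC50 from linear regression.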

Cholinesterase, sequence (P06276 whole entry): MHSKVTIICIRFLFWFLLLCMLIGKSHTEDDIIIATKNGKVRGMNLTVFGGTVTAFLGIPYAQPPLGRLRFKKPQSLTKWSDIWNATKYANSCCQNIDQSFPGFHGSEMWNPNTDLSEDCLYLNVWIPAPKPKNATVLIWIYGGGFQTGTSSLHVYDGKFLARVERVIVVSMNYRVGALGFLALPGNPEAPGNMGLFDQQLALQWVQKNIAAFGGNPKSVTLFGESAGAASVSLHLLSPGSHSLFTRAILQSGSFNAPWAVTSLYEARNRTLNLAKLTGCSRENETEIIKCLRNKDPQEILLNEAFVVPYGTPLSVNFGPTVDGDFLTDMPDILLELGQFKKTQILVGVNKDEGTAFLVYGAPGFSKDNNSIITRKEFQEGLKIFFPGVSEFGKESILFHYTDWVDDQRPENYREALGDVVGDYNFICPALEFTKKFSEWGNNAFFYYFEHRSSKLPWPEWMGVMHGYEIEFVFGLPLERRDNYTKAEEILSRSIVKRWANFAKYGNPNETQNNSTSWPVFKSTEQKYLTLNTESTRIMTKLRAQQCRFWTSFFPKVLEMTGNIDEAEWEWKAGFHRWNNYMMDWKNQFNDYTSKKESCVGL

| Structure (SMILES) | inhibition [%] | IC50 [µM] |
| --- | --- | --- |
| Cc1occc1-c1nn2c(-c3ccncc3)nnc2s1 | 41.2 | – |
| Oc1ccccc1OCc1nn2c(-c3ccncc3)nnc2s1 | – | 18 |
| Fc1cc(Cl)c(-c2nn3c(-c4ccncc4)nnc3s2)cc1F | 18.2 | – |
| c1cc(-c2nnc3sc(-c4ccoc4)nn23)ccn1 | – | 36.2 |

tested on: Leishmania major; test: Antileishmanial activity against promastigote form of Leishmania major at 10 uM after 72 hrs by MTT assay; format: functional; conditions: not given; method in brief: as §4

| Structure (SMILES) | inhibition at 10 µM [%] |
| --- | --- |
| Cc1occc1-c1nn2c(-c3ccncc3)nnc2s1 | 30.8 |
| Oc1ccccc1OCc1nn2c(-c3ccncc3)nnc2s1 | 34.6 |
| Fc1cc(Cl)c(-c2nn3c(-c4ccncc4)nnc3s2)cc1F | 37.9 |
| c1cc(-c2nnc3sc(-c4ccoc4)nn23)ccn1 | 51.5 |

tested on: NCI-H157; test: Anticancer activity against human NCI-H157 cells at 0.1 uM after 48 hrs by SRB assay; format: functional; conditions: NCI-H157, 48 h, read-out: GI; method in brief: as §1

| Structure (SMILES) | inhibition of growth at 0.1 µM [%] |
| --- | --- |
| Cc1occc1-c1nn2c(-c3ccncc3)nnc2s1 | 47.1 |
| Oc1ccccc1OCc1nn2c(-c3ccncc3)nnc2s1 | 31.8 |
| Fc1cc(Cl)c(-c2nn3c(-c4ccncc4)nnc3s2)cc1F | 36.4 |
| c1cc(-c2nnc3sc(-c4ccoc4)nn23)ccn1 | 54.8 |

tested on: not listed separately; test: Anticancer activity against Syrian golden hamster BHK21 cells at 1 uM after 48 hrs by SRB assay; format: functional; conditions: Mesocricetus auratus, BHK-21, 48 h; read-out: GI; method in brief: as §1

| Structure (SMILES) | inhibition of growth at 1 µM [%] |
| --- | --- |
| Cc1occc1-c1nn2c(-c3ccncc3)nnc2s1 | 57 |
| Oc1ccccc1OCc1nn2c(-c3ccncc3)nnc2s1 | 46.3 |
| Fc1cc(Cl)c(-c2nn3c(-c4ccncc4)nnc3s2)cc1F | 49.7 |
| c1cc(-c2nnc3sc(-c4ccoc4)nn23)ccn1 | 23.3 |

tested on: not listed separately; test: Anticancer activity against Syrian golden hamster BHK21 cells at 0.1 uM after 48 hrs by SRB assay; format: functional; conditions: Mesocricetus auratus, BHK-21, 48 h; read-out: GI; method in brief: as §1

| Structure (SMILES) | inhibition of growth at 0.1 µM [%] |
| --- | --- |
| Cc1occc1-c1nn2c(-c3ccncc3)nnc2s1 | 54.6 |
| Oc1ccccc1OCc1nn2c(-c3ccncc3)nnc2s1 | 43.8 |
| Fc1cc(Cl)c(-c2nn3c(-c4ccncc4)nnc3s2)cc1F | 46.7 |
| c1cc(-c2nnc3sc(-c4ccoc4)nn23)ccn1 | 20.3 |

tested on: NCI-H157; test: Anticancer activity against human NCI-H157 cells at 1 uM after 48 hrs by SRB assay; format: functional; conditions: NCI-H157, 48 h, read-out: GI; method in brief: as §1

| Structure (SMILES) | inhibition of growth at 1 µM [%] |
| --- | --- |
| Cc1occc1-c1nn2c(-c3ccncc3)nnc2s1 | 51.9 |
| Oc1ccccc1OCc1nn2c(-c3ccncc3)nnc2s1 | 35.9 |
| Fc1cc(Cl)c(-c2nn3c(-c4ccncc4)nnc3s2)cc1F | 41.4 |
| c1cc(-c2nnc3sc(-c4ccoc4)nn23)ccn1 | 57.7 |

From ChEMBL document CHEMBL3232838, “Synthesis, crystal structure and biological evaluation of some novel 1,2,4-triazolo[3,4-b]-1,3,4-thiadiazoles and 1,2,4-triazolo[3,4-b]-1,3,4-thiadiazines” (Eur J Med Chem, 2014)
